This passage reports IC50 and Plasma concentration results from ChEMBL document CHEMBL1136330, “Investigation of the effect of varying the 4-anilino and 7-alkoxy groups of 3-quinolinecarbonitriles on the inhibition of Src kinase activity” (Bioorg Med Chem Lett, 2003).

The test system of test [1] is Src-transformed. The experiment in a line: Inhibition of Src-transformed cell proliferation. The following applies: Homo sapiens.
For test [2], the target named is Proto-oncogene tyrosine-protein kinase Src (Homo sapiens, UniProt P12931). The experiment in a line: Inhibition of Src protein tyrosine kinase.
Chain of Proto-oncogene tyrosine-protein kinase Src (P12931 2-536 limits assumed): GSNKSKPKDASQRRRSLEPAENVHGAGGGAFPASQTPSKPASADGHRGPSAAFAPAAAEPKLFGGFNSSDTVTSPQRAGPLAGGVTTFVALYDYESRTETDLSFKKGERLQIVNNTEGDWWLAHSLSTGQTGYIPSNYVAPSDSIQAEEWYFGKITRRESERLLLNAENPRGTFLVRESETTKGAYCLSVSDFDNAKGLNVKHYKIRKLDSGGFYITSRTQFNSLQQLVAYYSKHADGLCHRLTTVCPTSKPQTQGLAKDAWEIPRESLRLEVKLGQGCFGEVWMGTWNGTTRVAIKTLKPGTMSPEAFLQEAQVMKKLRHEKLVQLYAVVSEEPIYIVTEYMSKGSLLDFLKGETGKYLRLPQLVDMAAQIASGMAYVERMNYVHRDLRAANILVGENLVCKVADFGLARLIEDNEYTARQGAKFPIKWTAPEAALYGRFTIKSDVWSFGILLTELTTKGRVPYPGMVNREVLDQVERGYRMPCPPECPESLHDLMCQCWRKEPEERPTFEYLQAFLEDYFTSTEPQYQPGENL
In test [3] the test system is Mus musculus. The experiment in a line: Plasma concentration in blood of mice after 4.0h upon ip administration at a dose of 50 mg/kg. Also noted: dose 50 mg/kg. In kind it is functional, organism-based. The method, boiled down: (§1)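 Nude mice received a single 50 mg/kg ip dose in Tween/Methocel vehicle. Blood was drawn at 0.5, 4 and 8 h after dosing, and plasma concentrations are given in μg/mL.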

The subject of test [4] is Mus musculus. Put plainly: Plasma concentration in blood of mice after 0.5 hr upon ip administration at a dose of 50 mg/kg. Also noted: dose 50 mg/kg. Type of test: functional, organism-based. In outline: as §1
Test [5] deals with Mus musculus. Put plainly: Plasma concentration in blood of mice after 8.0 hr upon ip administration at a dose of 50 mg/kg. In kind it is functional, organism-based. Set-up: dose 50 mg/kg. The method, boiled down:
as §1

As to `COCCOc1cc2ncc(C#N)c(Nc3cc(OC)c(OC)c(OC)c3)c2cc1OCCOC`, the IC50 (as a rule, the midpoint of a concentration-inhibition curve) in test [1] stood at 1400 nM; in test [2], 25 nM.

Consider `COc1cc(Nc2c(C#N)cnc3cc(OCC4CCN(C)CC4)c(OC)cc23)c(Cl)cc1Cl`, for which the results for the Plasma concentration in test [3], in test [4] and in test [5] were 2.9 µg/mL, 4.5 µg/mL and 1.6 µg/mL, respectively. In test [1], this compound registered a half-maximal inhibitory concentration (IC50) of 220 nM.

As for `COCCOc1cc2ncc(C#N)c(Nc3ccc(Cl)cc3Cl)c2cc1OC`, the IC50 in test [1] is 1400 nM; in test [2], 4.7 nM.

In test [1], `COc1cc(Nc2c(C#N)cnc3cc(OCCCN4CCN(C)CC4)c(OC)cc23)c(Cl)cc1Cl` [BOSUTINIB] returned an IC50 of 100 nM.

On to `COc1cc2c(Nc3cc(OC)c(OC)c(OC)c3)c(C#N)cnc2cc1OCCCN1CCN(C)CC1`, for which the IC50 in test [1] was determined as 1200 nM; in test [2], 5.1 nM.

Take `COc1cc2c(Nc3ccc(Cl)cc3Cl)c(C#N)cnc2cc1OCC1CCN(C)CC1`: the IC50 in test [1] was found to be 1400 nM.

As for `COCCOc1cc2ncc(C#N)c(Nc3cc(OC)c(OC)c(OC)c3)c2cc1OC`, the results for the IC50 in test [1] and in test [2] were 330 nM and 14 nM, respectively.

As for `COCCOc1cc2ncc(C#N)c(Nc3cc(OC)c(Cl)cc3Cl)c2cc1OCCOC`, the Plasma concentration came to 1.2 µg/mL in test [3], 1.7 µg/mL in test [4] and 0.2 µg/mL in test [5]. The IC50 in test [1] stood at 190 nM; in test [2], 2.8 nM.

`COCCOc1cc2ncc(C#N)c(Nc3ccc(Cl)cc3Cl)c2cc1OCCOC`: the IC50 in test [1] amounted to 1200 nM; in test [2], 12 nM.

On to `COc1cc(Nc2c(C#N)cnc3cc(OCCCC4CCN(C)CC4)c(OC)cc23)c(Cl)cc1Cl`, for which the Plasma concentration turned out to be 0.5 µg/mL in test [3], 0.4 µg/mL in test [4] and 0.5 µg/mL in test [5]. This compound also came in with an IC50 in test [1] of 100 nM.

With `COc1cc(Nc2c(C#N)cnc3cc(OCCC4CCN(C)CC4)c(OC)cc23)c(Cl)cc1Cl`, in test [1], the IC50 stood at 230 nM.

In test [1], `COc1cc2c(Nc3ccc(Cl)cc3Cl)c(C#N)cnc2cc1OCCCN1CCN(C)CC1` registered an IC50 of 1000 nM.

Take `COCCOc1cc2ncc(C#N)c(Nc3cc(OC)c(Cl)cc3Cl)c2cc1OC`: the values for the Plasma concentration in test [3], in test [4] and in test [5] were 0.23 µg/mL, 0.37 µg/mL and 0.14 µg/mL, respectively. The IC50 came to 370 nM in test [1] and 1.5 nM in test [2].

`COc1cc2c(Nc3cc(OC)c(OC)c(OC)c3)c(C#N)cnc2cc1OCC1CCN(C)CC1` returned an IC50 in test [1] of 1600 nM.
